# Key:
# Type in all cases: functional
# SK-MEL-2 = assay: Antiproliferative activity against human SKMEL2 cells after 48 hrs; conditions: SK-MEL-2, 48 h
# In short: (§1)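 NCI 60-cell screen. Cells were grown in RPMI 1640 with 5% FBS and 2 mM L-glutamine, then plated at 5,000–40,000 cells/well according to doubling time and preincubated for 24 h at 37 °C in 5% CO2. Compounds were dissolved in DMSO at 400× the top final concentration and tested at five 10-fold dilutions from 10−4 to 10−8 M for 48 h. Growth was read spectrophotometrically; GI50 is 50% net protein reduction.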
# K562 = assay: Antiproliferative activity against human K562 cells after 48 hrs; conditions: K562, 48 h; in short: as §1
# RPMI-8226 = assay: Antiproliferative activity against human RPMI8226 cells after 48 hrs; conditions: RPMI-8226, 48 h; in short: as §1
# HT-29 = assay: Antiproliferative activity against human HT29 cells after 48 hrs; conditions: HT-29, 48 h; in short: as §1
# UACC-62 = assay: Antiproliferative activity against human UACC62 cells after 48 hrs; conditions: UACC-62, 48 h
# In short: (§2)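 NCI 60-cell-line screen. Lines grown in RPMI 1640 with 5% fetal bovine serum and 2 mM L-glutamine, plated at 5,000–40,000 cells/well according to doubling time, left 24 h at 37 °C in 5% CO2. Drug stocks in DMSO at 400-fold the top final concentration. Five 10-fold dilutions, 10−4 to 10−8 M, incubated 48 h. Growth read spectrophotometrically as net protein; GI50 taken as 50% reduction.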
# T47D = assay: Antiproliferative activity against human T47D cells after 48 hrs; in short: as §2
# CAKI-1 = assay: Antiproliferative activity against human CAKI1 cells after 48 hrs; conditions: CAKI-1, 48 h; in short: as §1
# NCI-H522 = assay: Antiproliferative activity against human NCI-H522 cells after 48 hrs; conditions: NCI-H522, 48 h; in short: as §1
# HOP-92 = assay: Antiproliferative activity against human HOP92 cells after 48 hrs; conditions: HOP-92, 48 h; in short: as §1
# 786-0 = assay: Antiproliferative activity against human 786-0 cells after 48 hrs; conditions: 786-0, 48 h; in short: as §1
# TK-10 = assay: Antiproliferative activity against human TK10 cells after 48 hrs; conditions: TK-10, 48 h; in short: as §2
# UACC-257 = assay: Antiproliferative activity against human UACC257 cells after 48 hrs; conditions: UACC-257, 48 h; in short: as §2
# A498 = assay: Antiproliferative activity against human A498 cells after 48 hrs; conditions: A498, 48 h; in short: as §1
# Malme-3M = assay: Antiproliferative activity against human MALME3M cells after 48 hrs; in short: as §1
# BT-549 = assay: Antiproliferative activity against human BT549 cells after 48 hrs; conditions: BT-549, 48 h; in short: as §1
# SF-295 = assay: Antiproliferative activity against human SF295 cells after 48 hrs; conditions: SF-295, 48 h; in short: as §1
# NCI-H322M = assay: Antiproliferative activity against human NCI-H322M cells after 48 hrs; in short: as §1
# [1] = Antiproliferative activity against human […] cells after 48 hrs; in short: as §1
# MOLT-4 = assay: Antiproliferative activity against human MOLT4 cells after 48 hrs; conditions: MOLT-4, 48 h; in short: as §1
# SW-620 = assay: Antiproliferative activity against human SW620 cells after 48 hrs; conditions: SW-620, 48 h; in short: as §2
# DU-145 = assay: Antiproliferative activity against human DU145 cells after 48 hrs; conditions: DU-145, 48 h; in short: as §1
# SK-MEL-5 = assay: Antiproliferative activity against human SKMEL5 cells after 48 hrs; conditions: SK-MEL-5, 48 h; in short: as §1
# MDA-MB-231 = assay: Antiproliferative activity against human MDA-MB-231 cells after 48 hrs; conditions: MDA-MB-231, 48 h; in short: as §1
# Hs-578T = assay: Antiproliferative activity against human HS578T cells after 48 hrs; in short: as §1
# SK-MEL-28 = assay: Antiproliferative activity against human SKMEL28 cells after 48 hrs; conditions: SK-MEL-28, 48 h; in short: as §1
# KM12 = assay: Antiproliferative activity against human KM12 cells after 48 hrs; conditions: Homo sapiens, KM12, 48 h; in short: as §1
# HOP-62 = assay: Antiproliferative activity against human HOP62 cells after 48 hrs; conditions: HOP-62, 48 h; in short: as §1
# SNB-75 = assay: Antiproliferative activity against human SNB75 cells after 48 hrs; conditions: SNB-75, 48 h; in short: as §1
# [2] = read-out: Log LC50 (the source's name) (converted)
structure (smiles),measurement,setting,value
CCCCCCCCCCCCCCN[C@@H](CO)Cc1ccccc1,GI50,SK-MEL-2,2.69 µM
same,LC50,SK-MEL-2,> 100 µM
same,TGI,SK-MEL-2; read-out: Log TGI (converted),5.5 µM
same,GI50,K562,1.82 µM
same,LC50,K562,9.33 µM
same,TGI,K562; read-out: Log TGI (converted),4.07 µM
same,GI50,RPMI-8226,1.55 µM
same,CC50,RPMI-8226; [2],7.41 µM
same,TGI,RPMI-8226; read-out: Log TGI (converted),3.39 µM
same,GI50,HT-29,2.04 µM
same,LC50,HT-29,7.76 µM
same,TGI,HT-29; read-out: Log TGI (converted),3.98 µM
same,GI50,UACC-62,2 µM
same,LC50,UACC-62,7.94 µM
same,TGI,UACC-62; read-out: Log TGI (converted),3.98 µM
same,GI50,T47D,1.66 µM
same,CC50,T47D; [2],6.92 µM
same,TGI,T47D; read-out: Log TGI (converted),3.31 µM
same,GI50,CAKI-1,1.66 µM
same,CC50,CAKI-1; [2],5.62 µM
same,TGI,CAKI-1; read-out: Log TGI (converted),3.09 µM
same,GI50,NCI-H522,2.09 µM
same,TGI,NCI-H522; read-out: Log TGI (converted),3.98 µM
same,GI50,HOP-92,1.23 µM
same,LC50,HOP-92,6.46 µM
same,TGI,HOP-92; read-out: Log TGI (converted),2.82 µM
same,GI50,786-0,1.82 µM
same,CC50,786-0; [2],5.89 µM
same,TGI,786-0; read-out: Log TGI (converted),3.24 µM
same,GI50,TK-10,2.04 µM
same,CC50,TK-10; [2],6.76 µM
same,TGI,TK-10; read-out: Log TGI (converted),3.72 µM
same,GI50,UACC-257,2.09 µM
same,CC50,UACC-257; [2],17.8 µM
same,TGI,UACC-257; read-out: Log TGI (converted),4.79 µM
same,GI50,A498,14.5 µM
same,CC50,A498; [2],52.5 µM
same,TGI,A498; read-out: Log TGI (converted),27.5 µM
same,GI50,Malme-3M,2 µM
same,LC50,Malme-3M,6.31 µM
same,TGI,Malme-3M; read-out: Log TGI (converted),3.55 µM
same,LC50,BT-549,4.57 µM
same,TGI,BT-549; read-out: Log TGI (converted),1.78 µM
same,GI50,SF-295,1.78 µM
same,LC50,SF-295,6.17 µM
same,TGI,SF-295; read-out: Log TGI (converted),3.31 µM
same,GI50,NCI-H322M,2 µM
same,CC50,NCI-H322M; [2],7.41 µM
same,TGI,NCI-H322M; read-out: Log TGI (converted),3.89 µM
same,GI50,[1],4.68 µM
same,LC50,[1],45.7 µM
same,TGI,[1]; read-out: Log TGI (converted),17 µM
same,GI50,MOLT-4,2.04 µM
same,LC50,MOLT-4,9.33 µM
same,TGI,MOLT-4; read-out: Log TGI (converted),4.37 µM
same,GI50,SW-620,2 µM
same,LC50 (concentration killing 50% of cells),SW-620,8.13 µM
same,TGI,SW-620; read-out: Log TGI (converted),4.07 µM
same,GI50,DU-145,1.45 µM
same,CC50,DU-145; [2],6.03 µM
same,TGI,DU-145; read-out: Log TGI (converted),3.09 µM
same,GI50,SK-MEL-5,1.78 µM
same,CC50,SK-MEL-5; [2],6.03 µM
same,TGI,SK-MEL-5; read-out: Log TGI (converted),3.24 µM
same,GI50,MDA-MB-231,2 µM
same,LC50 (50% lethal concentration),MDA-MB-231,6.61 µM
same,TGI,MDA-MB-231; read-out: Log TGI (converted),3.63 µM
same,GI50,Hs-578T,2.4 µM
same,LC50,Hs-578T,11 µM
same,TGI,Hs-578T; read-out: Log TGI (converted),5.01 µM
same,GI50,SK-MEL-28,1.91 µM
same,LC50,SK-MEL-28,6.31 µM
same,TGI,SK-MEL-28; read-out: Log TGI (converted),3.47 µM
same,GI50,KM12,1.86 µM
same,CC50,KM12; [2],6.17 µM
same,TGI,KM12; read-out: Log TGI (converted),3.39 µM
same,GI50,HOP-62,1.23 µM
same,CC50,HOP-62; [2],5.37 µM
same,TGI,HOP-62; read-out: Log TGI (converted),2.57 µM
same,GI50,SNB-75,2.19 µM
same,CC50,SNB-75; [2],14.1 µM
same,TGI,SNB-75; read-out: Log TGI (converted),4.79 µM
